The IC50 is the midpoint of a concentration-inhibition curve. As usually defined, the EC50 is the concentration that produces a half-maximal response. One may read the CC50 as the concentration at which the toxic effect on the cells reaches its halfway point. Read a low CC50 as greater toxicity to the cells.

The results in this text go back to ChEMBL document CHEMBL1153492, “Design, synthesis, and structure-activity relationships of 1,3-dihydrobenzimidazol-2-one analogues as anti-HIV agents” (Bioorg Med Chem, 2009).

The target in data set [1] is Human immunodeficiency virus type 1 reverse transcriptase (Human immunodeficiency virus 1, UniProt Q72547). Put plainly: Inhibition of HIV1 recombinant RNA-dependent DNA polymerase activity of reverse transcriptase assessed as incorporation of radioactive dTTP into poly(rA)/oligo(dT).
For data set [2], the system named is Human immunodeficiency virus 1. Kind of data set: Antiviral activity against HIV1 3B infected in human MT4 cells assessed as reduction of virus-induced cytopathic effect after 5 days. Conditions: Human immunodeficiency virus 1, 3B, MT4, 120 h. The class given is functional, organism-based. The gist of the method:
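MT-4 cells infected with HIV-1 IIIB at about 100-times the CCID50 per ml of cell suspension, plated and mixed with compound, then incubated at 37 °C for 5 days. Viable cell number was then determined. EC50 is the concentration that reduces virus-induced cytopathicity by 50%.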

The nature of data set [3]: Cytotoxicity against human MT4 cells after 5 days. The class given is cell-based. The gist of the method:
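Run in MT-4 cells in parallel with the HIV-1 IIIB cytopathicity assay, with 37 °C incubation for 5 days and a read-out of viable MT-4 cell number.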

Data set [4] can be described thus: Selectivity index, CC50 for human MT4 cells to EC50 for HIV1 3B. The class given is toxicity, cell-based. As to conditions: read-out: Ratio CC50/EC50.

SMILES strings stand for the structures.

With `O=C(CCl)Nc1ccc(Cl)cc1NS(=O)(=O)c1c(Cl)cccc1Cl`, in data set [1], the IC50 is 32.7 µM. In data set [2], the EC50 was 1.5 µM. The compound further registered a CC50 at 120 h in data set [3] of 160 µM. Further, the selectivity ratio in data set [4] was 107.
The corresponding values for `O=C(CCl)Nc1ccc(Cl)cc1NS(=O)(=O)c1cc(Cl)cc(Cl)c1` are 15.9 µM, 8.99 µM, over 292 µM and over 32.
In the same order, the values of `O=c1[nH]c2ccc(Cl)cc2n1S(=O)(=O)c1c(Cl)cccc1Cl` are over 100 µM, 1.52 µM, over 331 µM and over 218.
For the compound `O=C1CN(S(=O)(=O)c2cccc(F)c2)c2cc(Cl)ccc2N1`, the 50% inhibitory concentration (IC50) in data set [1] is over 40 µM. Further, the EC50 in data set [2] is 7.04 µM. The compound also showed a CC50 at 120 h in data set [3] of 189 µM. Besides, in data set [4], the selectivity ratio was determined as 27.
The corresponding values for `O=c1[nH]c2ccc(Cl)cc2n1S(=O)(=O)c1ccccc1F` are 0.85 µM, 0.23 µM, over 383 µM and over 1660.
Consider `O=C1CN(S(=O)(=O)c2c(F)cccc2F)c2cc(Cl)ccc2N1`, for which, in data set [1], the IC50 is over 40 µM. In data set [2], the EC50 amounted to 20.7 µM. Moreover, it took 180 µM to reach half-maximal cytotoxicity in data set [3] (CC50 at 120 h). Besides, in data set [4], the selectivity ratio was found to be 9.
`O=C1CN(S(=O)(=O)c2ccccc2F)c2cc(Cl)ccc2N1`: the IC50 in data set [1] was over 40 µM. For the same compound, the EC50 in data set [2] amounted to 6.1 µM. The CC50 at 120 h in data set [3] was 197 µM. In addition, the selectivity ratio in data set [4] was 32.
Regarding `Cc1cc(C)cc(S(=O)(=O)N2CC(=O)Nc3ccc(Cl)cc32)c1`, in data set [1], the IC50 was over 40 µM. Besides, the EC50 in data set [2] stood at 0.1 µM. The compound also returned a CC50 at 120 h in data set [3] of 80.6 µM. Moreover, the selectivity ratio in data set [4] was found to be 782.
For `O=C1CN(S(=O)(=O)c2cc(F)cc(F)c2)c2cc(Cl)ccc2N1`, in data set [1], the IC50 was over 40 µM. The EC50 in data set [2] was found to be 14 µM. This compound displayed a CC50 at 120 h in data set [3] of 187 µM. The selectivity ratio in data set [4] stood at 13.
With `N#Cc1cccc(S(=O)(=O)Nc2cc(Cl)ccc2NC(=O)CCl)c1`, the IC50 in data set [1] turned out to be 284 µM. Further, the EC50 in data set [2] is over 156 µM. In addition, the CC50 at 120 h in data set [3] was over 156 µM. Besides, the selectivity ratio in data set [4] is under 1.
For `O=C1CN(S(=O)(=O)c2cc(Cl)cc(Cl)c2)c2cc(Cl)ccc2N1`, the IC50 in data set [1] is over 40 µM. Besides, in data set [2], the EC50 came out at 26.7 µM. Besides, in data set [3], the CC50 at 120 h was at least 206 µM. Besides, the selectivity ratio in data set [4] was over 8.
Turning to `O=c1[nH]c2ccc(Cl)cc2n1S(=O)(=O)c1ccc(F)cc1`, the IC50 in data set [1] was over 40 µM. Also, the EC50 in data set [2] was 36 µM. In addition, the CC50 at 120 h in data set [3] was at least 355 µM. Also, the selectivity ratio in data set [4] was at least 10.
Consider `O=C1CN(S(=O)(=O)c2c(Cl)cccc2Cl)c2cc(Cl)ccc2N1`, for which, in data set [1], the IC50 turned out to be 1.67 µM. In data set [2], the EC50 amounted to 1.09 µM. This compound also had a CC50 at 120 h in data set [3] of over 319 µM. The selectivity ratio in data set [4] is over 293.
With `O=c1[nH]c2ccc(Cl)cc2n1S(=O)(=O)c1cc(Cl)cc(Cl)c1`, in data set [1], the IC50 was 0.003 µM. Also, the EC50 in data set [2] amounted to 0.048 µM. In data set [3], this compound showed a CC50 at 120 h of 179 µM. For the same compound, the selectivity ratio in data set [4] was determined as 3740.
Consider `O=C1CN(S(=O)(=O)c2ccc(F)cc2)c2cc(Cl)ccc2N1`, for which the IC50 in data set [1] was over 40 µM. Besides, the EC50 in data set [2] was over 172 µM. The compound also yielded a CC50 at 120 h in data set [3] of 172 µM. The selectivity ratio in data set [4] was under 1.
Consider `N#Cc1cccc(S(=O)(=O)n2c(=O)[nH]c3ccc(Cl)cc32)c1`, for which, in data set [1], the IC50 is 0.36 µM. For the same compound, the EC50 in data set [2] worked out at 0.149 µM. In data set [3], this compound displayed a CC50 at 120 h of 205 µM. The selectivity ratio in data set [4] is 1360.
In the same order, the values of `Cc1cc(C)cc(S(=O)(=O)Nc2cc(Cl)ccc2NC(=O)CCl)c1` are 3.36 µM, 0.047 µM, 35.1 µM and 747.
As to `N#Cc1cccc(S(=O)(=O)N2CC(=O)Nc3ccc(Cl)cc32)c1`, the IC50 in data set [1] is over 40 µM. Moreover, in data set [2], the concentration for a half-maximal effect (EC50) was at least 47.7 µM. The compound further returned a CC50 at 120 h in data set [3] of 186 µM. Further, the selectivity ratio in data set [4] is at most 4.
The corresponding values for `O=C(CCl)Nc1ccc(Cl)cc1NS(=O)(=O)c1c(F)cccc1F` are 30.4 µM, 6.96 µM, 175 µM and 25.
With `O=C(CCl)Nc1ccc(Cl)cc1NS(=O)(=O)c1cc(F)cc(F)c1`, the IC50 in data set [1] was found to be 27.8 µM. For the same compound, in data set [2], the EC50 is 11.2 µM. Also, it took 179 µM to reach half-maximal cytotoxicity in data set [3] (CC50 at 120 h). The selectivity ratio in data set [4] was determined as 16.
Turning to `O=c1[nH]c2ccc(Cl)cc2n1S(=O)(=O)c1cccc(F)c1`, in data set [1], the IC50 amounted to 0.132 µM. Besides, in data set [2], the EC50 is 0.043 µM. In data set [3], this compound displayed a CC50 at 120 h of 128 µM. Further, in data set [4], the selectivity ratio stood at 2960.
Regarding `O=C1Nc2ccc(Cl)cc2[C@@](C#CC2CC2)(C(F)(F)F)O1` [EFAVIRENZ], in data set [3], the CC50 at 120 h is over 6 µM.
In data set [3], `Cc1ccnc2c1NC(=O)c1cccnc1N2C1CC1` [NEVIRAPINE] registered a CC50 at 120 h of over 15 µM.
